Assay results taken from paper PMC3278212 (Bioorganic & medicinal chemistry letters, 2012).

Columns and labels:
IIIB strain of HIV-1 = format: cell-based; conditions: HIV-1 IIIB, MT-2 cells
MT-2 human T-cells = assay: Cytotoxicity: inhibition of MT-2 cell growth, MTT; format: cell-based; conditions: MT-2 cells
Outline: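 Run alongside the HIV-1 IIIB protection assay in MT-2 human T-cells, with the MTT colorimetric method as read-out. CC50 is the concentration that inhibits MT-2 cell growth by 50%, obtained at the same time as the EC50 for protection of infected cells.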

## COc1nc(NCCNc2nc(Nc3ccc(C#N)c(OCC=C(C)C)c3)nc(OC)n2)nc(Nc2ccc(C#N)c(OCC=C(C)C)c2)n1 [Compound 6e]
IIIB strain of HIV-1
  anti-viral activity below CC50 level: did not show anti-viral activity below their CC50 levels

## COc1nc(Nc2ccc(C#N)c(OCC=C(C)C)c2)nc(OCCOc2nc(Nc3ccc(C#N)c(OCC=C(C)C)c3)nc(OC)n2)n1 [Compound 6a]
MT-2 human T-cells
  cytotoxicity: 20 to 40 µM

## COc1nc(Nc2ccc(C#N)c(OCC=C(C)C)c2)nc(OCCCOc2nc(Nc3ccc(C#N)c(OCC=C(C)C)c3)nc(OC)n2)n1 [Compound 6b]
MT-2 human T-cells
  cytotoxicity: 20 to 40 µM

## COc1nc(NCCCNc2nc(Nc3ccc(C#N)c(OCC=C(C)C)c3)nc(OC)n2)nc(Nc2ccc(C#N)c(OCC=C(C)C)c2)n1 [Compound 6f]
IIIB strain of HIV-1
  anti-viral activity below CC50 level: did not show anti-viral activity below their CC50 levels
